According to article PMC8451688 (Journal of Enzyme Inhibition and Medicinal Chemistry, 2021):
Where two headings read alike, the source gives them in different places. Each block holds one molecule with its values, some of them ahead of it.

Key:
NRK-52E cells = format: cell-based; settings: Table 3; normal rat kidney cell line; MTT
A549 cells [1] = assay: cells; format: cell-based, human; settings: mean of triplicate; for IC50 (%inhibition ± SD) A549: Table 3
PC-3 cells = format: cell-based, human; settings: Table 3; MTT; mean of triplicate
HepG2 cells = format: cell-based, human; settings: Table 3; MTT; mean of triplicate
A549 cells [2] = assay: Cell cycle analysis by PI flow cytometry; format: cell-based, human; settings: 24 h
Procedure, shortened: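 A549 cells were treated for 24 h with test compound at 0, 4 or 8 µM, with 0.1% DMSO as control. Cells were collected and washed twice in cold PBS, then fixed in cold 70% ethanol overnight at 4 °C. They were treated with 1 mg/mL RNase A for 30 min at 37 °C, stained with PI for 30 min at 4 °C in the dark, and analysed by flow cytometry.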

[3] = Homo sapiens, A549, read-out: IC50 A549, MTT

- IC50 (A549 cells [1]; [3]): 11.3 ± 1.5 µM
- IC50 (%inhibition ± SD) A549 (A549 cells [1]; MTT): 11.3 ± 1.50%
- IC50 (%inhibition ± SD) PC-3 (PC-3 cells): 21.7 ± 2.89%
- IC50 (%inhibition ± SD) HepG2 (HepG2 cells): 24.7 ± 8.91%
Molecule: O=C(CN1C(=O)/C(=C/c2ccccc2)SC1=S)Nc1ccccc1 [I1, (Z)-2–(5-benzylidene-4-oxo-2-thioxothiazolidin-3-yl)-N-phenylacetamide]
- IC50 (%inhibition ± SD) NRK-52E (NRK-52E cells): 13.1 ± 3.58%

- IC50 (A549 cells [1]; [3]): 15.8 ± 3.03 µM
Molecule: O=C(CN1C(=O)/C(=C/c2ccccc2O)SC1=S)Nc1ccccc1 [I4, (Z)-2–(5-(2-hydroxybenzylidene)-4-oxo-2-thioxothiazolidin-3-yl)-N-phenylacetamide]

- IC50 (A549 cells [1]; [3]): 13.4 ± 5.03 µM
- IC50 (%inhibition ± SD) A549 (A549 cells [1]; MTT): 13.4 ± 5.03%
- IC50 (%inhibition ± SD) HepG2 (HepG2 cells): 36.4 ± 8.00%
Molecule: COc1ccccc1/C=C1\SC(=S)N(CC(=O)Nc2ccccc2)C1=O [I5, (Z)-2–(5-(2-methoxybenzylidene)-4-oxo-2-thioxothiazolidin-3-yl)-N-phenylacetamide]
- IC50 (%inhibition ± SD) NRK-52E (NRK-52E cells): 17.4 ± 4.57%

- IC50 (A549 cells [1]; [3]): 42.8 ± 6.5 µM
Molecule: O=C(CN1C(=O)/C(=C/c2cccc(O)c2)SC1=S)Nc1ccccc1 [I10, (Z)-2–(5-(3-hydroxybenzylidene)-4-oxo-2-thioxothiazolidin-3-yl)-N-phenylacetamide]

- IC50 (A549 cells [1]; [3]): 16.8 ± 3.66 µM
Molecule: O=C(CN1C(=O)/C(=C/c2ccc(O)cc2)SC1=S)Nc1ccccc1 [I16, (Z)-2-(5-(4-hydroxybenzylidene)-4-oxo-2-thioxothiazolidin-3-yl)-N-phenylacetamide]

- IC50 (A549 cells [1]; [3]): 20.7 ± 3.33 µM
Molecule: CC(C)c1ccc(/C=C2\SC(=S)N(CC(=O)Nc3ccccc3)C2=O)cc1 [I17, (Z)-2-(5-(4-isopropylbenzylidene)-4-oxo-2-thioxothiazolidin-3-yl)-N-phenylacetamide]

- IC50 (%inhibition ± SD) PC-3 (PC-3 cells): 18.1 ± 3.68%
- IC50 (%inhibition ± SD) HepG2 (HepG2 cells): 18.8 ± 5.40%
Molecule: CCOc1ccc(/C=C2\SC(=S)N(CC(=O)Nc3ccccc3)C2=O)cc1 [I19, (Z)-2-(5-(4-ethoxybenzylidene)-4-oxo-2-thioxothiazolidin-3-yl)-N-phenylacetamide]
- IC50 (%inhibition ± SD) NRK-52E (NRK-52E cells): 11.0 ± 3.10%

- IC50 (A549 cells [1]; [3]): 15.7 ± 0.98 µM
Molecule: O=C(CN1C(=O)/C(=C/C2CC2)SC1=S)Nc1ccccc1 [I23, (Z)-2-(5-(cyclopropylmethylene)-4-oxo-2-thioxothiazolidin-3-yl)-N-phenylacetamide]

- IC50 (%inhibition ± SD) PC-3 (PC-3 cells): 25.1 ± 3.39%
Molecule: O=C(CN1C(=O)/C(=C/c2ccco2)SC1=S)Nc1ccccc1 [I24, (Z)-2-(5-(furan-2-ylmethylene)-4-oxo-2-thioxothiazolidin-3-yl)-N-phenylacetamide]
- IC50 (%inhibition ± SD) NRK-52E (NRK-52E cells): 20.1 ± 2.12%

- IC50 (A549 cells [1]; [3]): 26.4 ± 8 µM
Molecule: O=C(CN1C(=O)/C(=C/c2ccncc2)SC1=S)Nc1ccccc1 [I29, (Z)-2-(4-oxo-5-(pyridin-4-ylmethylene)-2-thioxothiazolidin-3-yl)-N-phenylacetamide]

- IC50 (A549 cells [1]; read-out: IC50 A549, MTT): 84.9 ± 9 µM
Molecule: (Z)-2-(5-(2-hydroxy-3-methoxybenzylidene)-4-oxo-2-thioxothiazolidin-3-yl)-N-phenylacetamide [I22]

- IC50 (%inhibition ± SD) A549 (A549 cells [1]; MTT): 7.00 ± 1.06%
- IC50 (A549 cells [1]; read-out: IC50 A549, MTT): 7 ± 1.06 µM
- IC50 (%inhibition ± SD) PC-3 (PC-3 cells): 19.9 ± 5.56%
- IC50 (%inhibition ± SD) HepG2 (HepG2 cells): 20.3 ± 2.93%
Molecule: (Z)-2-(5-(4-(dimethylamino)benzylidene)-4-oxo-2-thioxothiazolidin-3-yl)-N-phenylacetamide [I20]
- IC50 (%inhibition ± SD) NRK-52E (NRK-52E cells): 14.7 ± 1.58%
- percentage of cells in G2/M (A549 cells [2]; A549, 4 µM): 10.92%
- percentage of cells in G2/M (A549 cells [2]; A549, 8 µM): 15.45%

The remaining lines, values behind:

Molecule: O=C(CN1C(=O)/C(=C/c2ccccc2F)SC1=S)Nc1ccccc1 [I2, (Z)-2–(5-(2-fluorobenzylidene)-4-oxo-2-thioxothiazolidin-3-yl)-N-phenylacetamide]
- IC50 (A549 cells [1]; read-out: IC50 A549, MTT): 22.7 ± 5.45 µM

Molecule: O=C(CN1C(=O)/C(=C/c2cccc([N+](=O)[O-])c2)SC1=S)Nc1ccccc1 [I6, (Z)-2–(5-(3-nitrobenzylidene)-4-oxo-2-thioxothiazolidin-3-yl)-N-phenylacetamide]
- IC50 (A549 cells [1]; [3]): 22.9 ± 2.07 µM

Molecule: O=C(CN1C(=O)/C(=C/c2cccc(F)c2)SC1=S)Nc1ccccc1 [I7, (Z)-2–(5-(3-fluorobenzylidene)-4-oxo-2-thioxothiazolidin-3-yl)-N-phenylacetamide]
- IC50 (A549 cells [1]; [3]): 29.6 ± 3.72 µM

Molecule: O=C(CN1C(=O)/C(=C/c2cccc(Cl)c2)SC1=S)Nc1ccccc1 [I8, (Z)-2–(5-(3-chlorobenzylidene)-4-oxo-2-thioxothiazolidin-3-yl)-N-phenylacetamide]
- IC50 (A549 cells [1]; [3]): 31 ± 2.21 µM

Molecule: O=C(CN1C(=O)/C(=C/c2ccc([N+](=O)[O-])cc2)SC1=S)Nc1ccccc1 [I12, (Z)-2–(5-(4-nitrobenzylidene)-4-oxo-2-thioxothiazolidin-3-yl)-N-phenylacetamide]
- IC50 (A549 cells [1]; [3]): 23.6 ± 3 µM

Molecule: O=C(CN1C(=O)/C(=C/c2ccc(C(F)(F)F)cc2)SC1=S)Nc1ccccc1 [I13, (Z)-2-(4-oxo-2-thioxo-5-(4-(trifluoromethyl)benzylidene)thiazolidin-3-yl)-N-phenylacetamide]
- IC50 (A549 cells [1]; [3]): 20.1 ± 3.13 µM

Molecule: O=C(CN1C(=O)/C(=C/c2ccc(F)cc2)SC1=S)Nc1ccccc1 [I14, (Z)-2–(5-(4-fluorobenzylidene)-4-oxo-2-thioxothiazolidin-3-yl)-N-phenylacetamide]
- IC50 (A549 cells [1]; [3]): 18.8 ± 3.31 µM

Molecule: O=C(CN1C(=O)/C(=C/c2ccc(Cl)cc2)SC1=S)Nc1ccccc1 [I15, (Z)-2–(5-(4-chlorobenzylidene)-4-oxo-2-thioxothiazolidin-3-yl)-N-phenylacetamide]
- IC50 (%inhibition ± SD) NRK-52E (NRK-52E cells): 15.1 ± 2.45%
- IC50 (%inhibition ± SD) PC-3 (PC-3 cells): 17.6 ± 2.51%
- IC50 (%inhibition ± SD) HepG2 (HepG2 cells): 20.6 ± 5.19%

Molecule: O=C(CN1C(=O)/C(=C/c2ccc(Cl)cc2Cl)SC1=S)Nc1ccccc1 [I21, (Z)-2-(5-(2,4-dichlorobenzylidene)-4-oxo-2-thioxothiazolidin-3-yl)-N-phenylacetamide]
- IC50 (A549 cells [1]; [3]): 36.9 ± 1.36 µM

Molecule: O=C(CN1C(=O)/C(=C/c2cccs2)SC1=S)Nc1ccccc1 [I25, (Z)-2–(4-oxo-5-(thiophen-2-ylmethylene)-2-thioxothiazolidin-3-yl)-N-phenylacetamide]
- IC50 (A549 cells [1]; [3]): 16 ± 3.46 µM

Molecule: O=C(CN1C(=O)/C(=C/c2ccc[nH]2)SC1=S)Nc1ccccc1 [I26, (Z)-2-(5-((1H-pyrrol-2-yl)methylene)-4-oxo-2-thioxothiazolidin-3-yl)-N-phenylacetamide]
- IC50 (A549 cells [1]; [3]): 20 ± 4.25 µM

Molecule: O=C(CN1C(=O)/C(=C/c2ccccn2)SC1=S)Nc1ccccc1 [I28, (Z)-2-(4-oxo-5-(pyridin-2-ylmethylene)-2-thioxothiazolidin-3-yl)-N-phenylacetamide]
- IC50 (A549 cells [1]; [3]): 17.3 ± 3.9 µM

Molecule: COc1cccc(NC(=O)CN2C(=O)/C(=C/c3ccccc3)SC2=S)c1 [I30, (Z)-2-(5-benzylidene-4-oxo-2-thioxothiazolidin-3-yl)-N-(3-methoxyphenyl)acetamide]
- IC50 (A549 cells [1]; [3]): 22.1 ± 3.41 µM

Molecule: COc1cccc(NC(=O)CN2C(=O)/C(=C/C3CC3)SC2=S)c1 [I32, (Z)-2–(5-(cyclopropylmethylene)-4-oxo-2-thioxothiazolidin-3-yl)-N-(3-methoxyphenyl)acetamide]
- IC50 (A549 cells [1]; [3]): 39.1 ± 5.62 µM

Molecule: COc1cccc(NC(=O)CN2C(=O)/C(=C/c3ccco3)SC2=S)c1 [I33, (Z)-2–(5-(furan-2-ylmethylene)-4-oxo-2-thioxothiazolidin-3-yl)-N-(3-methoxyphenyl)acetamide]
- IC50 (A549 cells [1]; [3]): 46.5 ± 7.31 µM

Molecule: COc1cccc(NC(=O)CN2C(=O)/C(=C/c3cccs3)SC2=S)c1 [I34, (Z)-N-(3-methoxyphenyl)-2–(4-oxo-5-(thiophen-2-ylmethylene)-2-thioxothiazolidin-3-yl)acetamide]
- IC50 (A549 cells [1]; [3]): 17.8 ± 3.75 µM

Molecule: (Z)-2-(5-(cyclohex-2-en-1-ylmethylene)-4-oxo-2-thioxothiazolidin-3-yl)-N-phenylacetamide [I27]
- IC50 (A549 cells [1]; read-out: IC50 A549, MTT): 51.3 ± 9.09 µM
